Test results: ChEMBL document CHEMBL4011650, “3-Hydroxy-1H-quinazoline-2,4-dione as a New Scaffold To Develop Potent and Selective Inhibitors of the Tumor-Associated Carbonic Anhydrases IX and XII” (J Med Chem, 2017)
The source made the active and inactive calls. No cut-off for these calls is given here.

How the values were obtained:
Carbonic anhydrase 1 = Carbonic anhydrase 1 (Homo sapiens, UniProt P00915); experiment: Inhibition of recombinant human carbonic anhydrase 1 preincubated for 15 mins prior to testing by phenol red based stopped-flow CO2 hydration assay
Carbonic anhydrase 2 = Carbonic anhydrase 2 (Homo sapiens, UniProt P00918); experiment: Inhibition of recombinant human carbonic anhydrase 2 preincubated for 15 mins prior to testing by phenol red based stopped-flow CO2 hydration assay
Carbonic anhydrase 9 = Carbonic anhydrase 9 (Homo sapiens, UniProt Q16790)
HT-29 [1] = experiment: Antiproliferative activity against human HT-29 cells assessed as cell viability at 30 uM after 48 hrs under hypoxic conditions by MTT assay relative to control; format: functional; conditions: HT-29, 48 h, read-out: Activity
Outline: (§1)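 HT-29 cells were grown in high-glucose DMEM with 20% FBS, seeded at 1·10^4/well and dosed 24 h later. Incubation was in a hypoxic chamber (0.1% O2, 5% CO2, balance N2) for 16, 48 or 72 h. Cells were washed, given MTT 1 mg/ml for 30 min at 37 °C, and formazan was dissolved in DMSO and read at 550 nm. Viability is % of untreated control, mean ± S.E.M.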

HT-29 [2] = experiment: Antiproliferative activity against human HT-29 cells assessed as cell viability at 100 uM after 72 hrs under hypoxic conditions by MTT assay relative to control; format: functional; conditions: HT-29, 72 h, read-out: Activity; outline: as §1
[3] = Antiproliferative activity against human HT-29 cells assessed as cell viability at 30 uM after 48 hrs under normoxic conditions by MTT assay relative to control; format: cell-based; conditions: read-out: Activity
Outline: (§2)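 HT-29 cells in high-glucose DMEM with 20% FBS were seeded at 1·10^4/well and treated 24 h later. Incubation was under normoxia (20% O2, air with 5% CO2) at 37 °C for 16, 48 or 72 h. Viability was read by MTT reduction (1 mg/ml, 30 min), with formazan in DMSO read at 550 nm, relative to untreated control set at 100%. Quadruplicates on at least three cell batches.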

[4] = Antiproliferative activity against human HT-29 cells assessed as cell viability at 300 uM after 48 hrs under normoxic conditions by MTT assay relative to control; format: cell-based; conditions: read-out: Activity; outline: as §2
[5] = Antiproliferative activity against human HT-29 cells assessed as cell viability at 100 uM after 48 hrs under normoxic conditions by MTT assay relative to control; format: cell-based; conditions: read-out: Activity; outline: as §2
HT-29 [6] = experiment: Antiproliferative activity against human HT-29 cells assessed as cell viability at 300 uM after 72 hrs under hypoxic conditions by MTT assay relative to control; format: functional; conditions: HT-29, 72 h, read-out: Activity; outline: as §1
[7] = Antiproliferative activity against human HT-29 cells assessed as cell viability at 100 uM after 72 hrs under normoxic conditions by MTT assay relative to control; format: cell-based; conditions: read-out: Activity; outline: as §2
[8] = Antiproliferative activity against human HT-29 cells assessed as cell viability at 30 uM after 72 hrs under normoxic conditions by MTT assay relative to control; format: cell-based; conditions: read-out: Activity; outline: as §2
HT-29 [9] = experiment: Antiproliferative activity against human HT-29 cells assessed as cell viability at 30 uM after 72 hrs under hypoxic conditions by MTT assay relative to control; format: functional; conditions: HT-29, 72 h, read-out: Activity; outline: as §1
HT-29 [10] = experiment: Antiproliferative activity against human HT-29 cells assessed as cell viability at 100 uM after 48 hrs under hypoxic conditions by MTT assay relative to control; format: functional; conditions: HT-29, 48 h, read-out: Activity; outline: as §1
[11] = Antiproliferative activity against human HT-29 cells assessed as cell viability at 300 uM after 72 hrs under normoxic conditions by MTT assay relative to control; format: cell-based; conditions: read-out: Activity; outline: as §2
HT-29 [12] = experiment: Antiproliferative activity against human HT-29 cells assessed as cell viability at 300 uM after 48 hrs under hypoxic conditions by MTT assay relative to control; format: functional; conditions: HT-29, 48 h, read-out: Activity; outline: as §1
HT-29 [13] = experiment: Antiproliferative activity against human HT-29 cells assessed as reduction in cell viability at 30 to 300 uM after 16 hrs under hypoxic conditions by MTT assay relative to control; format: functional, cell-based; outline: as §1
HT-29 [14] = experiment: Antiproliferative activity against human HT-29 cells assessed as reduction in cell viability at 30 to 300 uM after 16 hrs under normoxic conditions by MTT assay relative to control; format: cell-based; conditions: ht-29, 16 h; outline: as §2

Sequence of Carbonic anhydrase 1 (P00915 whole entry): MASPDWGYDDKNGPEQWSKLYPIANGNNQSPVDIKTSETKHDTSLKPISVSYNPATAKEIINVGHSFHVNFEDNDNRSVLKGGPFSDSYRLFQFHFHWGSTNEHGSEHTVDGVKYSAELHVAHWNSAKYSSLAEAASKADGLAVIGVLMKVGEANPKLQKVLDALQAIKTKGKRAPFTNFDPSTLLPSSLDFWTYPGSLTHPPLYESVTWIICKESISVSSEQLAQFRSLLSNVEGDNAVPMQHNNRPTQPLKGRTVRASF

Row | Structure (SMILES) | Ki (Carbonic anhydrase 1) | Ki (Carbonic anhydrase 2) | Ki (Carbonic anhydrase 9) | viability at 30 µM (HT-29 [1]) | viability at 100 µM (HT-29 [2]) | viability at 48 h, 30 µM [3] | viability at 48 h, 300 µM [4] | viability at 48 h, 100 µM [5] | viability at 300 µM (HT-29 [6]) | viability at 72 h, 100 µM [7] | viability at 72 h, 30 µM [8] | viability at 30 µM (HT-29 [9]) | viability at 100 µM (HT-29 [10]) | viability at 72 h, 300 µM [11] | viability at 300 µM (HT-29 [12]) | Activity (HT-29 [13]) | Activity (HT-29 [14])
1 | O=c1[nH]c2ccc(-n3cnnc3)cc2c(=O)n1O | > 10 µM | > 10 µM | 0.0695 µM |  |  |  |  |  |  |  |  |  |  |  |  |  | 
2 | O=c1[nH]c2ccccc2c(=O)n1O | > 10 µM | > 10 µM | 0.48 µM |  |  |  |  |  |  |  |  |  |  |  |  |  | 
3 | O=c1[nH]c2cc(Cl)cc(Cl)c2c(=O)n1O | > 10 µM | > 10 µM | 0.0077 µM | 101% | 87% | 92.6% | 91% | 93.8% | 78.9% | 95.9% | 94.2% | 93% | 102% | 94.9% | 104% |  | 
4 | O=c1[nH]c2cc(Cl)ccc2c(=O)n1O | > 10 µM | > 10 µM | 0.0697 µM |  |  |  |  |  |  |  |  |  |  |  |  |  | 
5 | O=c1[nH]c2cc(C(F)(F)F)c([N+](=O)[O-])cc2c(=O)n1O | > 10 µM | > 10 µM | 0.0097 µM | 45.2% | 38.2% | 53.9% | 45.1% | 57.7% | 40.3% | 45.3% | 41.5% | 38.6% | 46.8% | 49.7% | 50.2% |  | 
6 | O=c1[nH]c2cc(C(F)(F)F)ccc2c(=O)n1O | > 10 µM | > 10 µM | 0.0082 µM |  |  |  |  |  |  |  |  |  |  |  |  |  | 
7 | O=c1[nH]c2ccc(Cl)cc2c(=O)n1O | > 10 µM | > 10 µM | 0.0482 µM |  |  |  |  |  |  |  |  |  |  |  |  |  | 
8 | O=c1[nH]c2ccc([N+](=O)[O-])cc2c(=O)n1O | > 10 µM | > 10 µM | 0.0046 µM | 98.8% | 93.7% | 101% | 95.1% | 95.5% | 87.3% | 94.1% | 95.6% | 94.7% | 99.5% | 94.3% | 96.7% |  | 
9 | COn1c(=O)[nH]c2cc(Cl)ccc2c1=O | > 10 µM | > 10 µM | 0.208 µM |  |  |  |  |  |  |  |  |  |  |  |  |  | 
10 | O=C(O)COn1c(=O)[nH]c2cc(Cl)c([N+](=O)[O-])cc2c1=O | > 10 µM | > 10 µM | 0.018 µM |  |  |  |  |  |  |  |  |  |  |  |  |  | 
11 | CC(=O)Nc1nnc(S(N)(=O)=O)s1 [ACETAZOLAMIDE] |  |  |  | 108% | 111% | 96.8% | 101% | 101% | 84.1% | 95.8% | 97.6% | 107% | 102% | 93.2% | 85.7% |  | 
12 | O=c1[nH]c2cc(C(F)(F)F)c(-n3cnnc3)cc2c(=O)n1O | > 10 µM | > 10 µM |  |  |  |  |  |  |  |  |  |  |  |  |  |  | 
13 | Nc1ccc2[nH]c(=O)n(O)c(=O)c2c1 | > 10 µM | > 10 µM | 0.273 µM |  |  |  |  |  |  |  |  |  |  |  |  |  | 

Further lines, with some results ahead:

Row | Ki (Carbonic anhydrase 1) | Ki (Carbonic anhydrase 2) | Ki (Carbonic anhydrase 9) | Structure (SMILES) | viability at 30 µM (HT-29 [1]) | viability at 100 µM (HT-29 [2]) | viability at 48 h, 30 µM [3] | viability at 48 h, 300 µM [4] | viability at 48 h, 100 µM [5] | viability at 300 µM (HT-29 [6]) | viability at 72 h, 100 µM [7] | viability at 72 h, 30 µM [8] | viability at 30 µM (HT-29 [9]) | viability at 100 µM (HT-29 [10]) | viability at 72 h, 300 µM [11] | viability at 300 µM (HT-29 [12]) | Activity (HT-29 [13]) | Activity (HT-29 [14])
14 | > 10 µM | > 10 µM | 0.0083 µM | O=c1[nH]c2cc(Cl)c(-n3cccc3)cc2c(=O)n1O |  |  |  |  |  |  |  |  |  |  |  |  |  | 
15 | > 10 µM | > 10 µM | 0.0082 µM | O=c1[nH]c2cc(Cl)c(Cl)cc2c(=O)n1O | 106% | 78.1% | 93.4% | 9.44% | 91% | 24.5% | 73.5% | 107% | 93.3% | 76% | 20.6% | 14.8% |  | 
16 | > 10 µM | > 10 µM | 0.0431 µM | Nc1cc2c(=O)n(O)c(=O)[nH]c2cc1Cl |  |  |  |  |  |  |  |  |  |  |  |  |  | 
17 | > 10 µM | > 10 µM | 0.0079 µM | O=C(O)c1ccc(C(=O)Nc2cc3c(=O)n(O)c(=O)[nH]c3cc2Cl)cc1 |  |  |  |  |  |  |  |  |  |  |  |  |  | 
18 | > 10 µM | > 10 µM | 0.0083 µM | O=C1C=CCN1c1cc2c(=O)n(O)c(=O)[nH]c2cc1Cl | 50.6% | 45.7% | 48.5% | 106% | 56.2% | 65.2% | 57.3% | 36.4% | 20.6% | 60.1% | 68.3% | 88.9% |  | 
19 | > 10 µM | > 10 µM |  | O=c1[nH]c2cc(Cl)c([N+](=O)[O-])cc2c(=O)n1O | 45.7% | 55.9% | 58.2% | 77.6% | 72.5% | 63.5% | 61.2% | 36.8% | 41.6% | 64.6% | 70.3% | 70.8% |  | 
20 | > 10 µM | > 10 µM | 0.0081 µM | O=C(O)c1ccccc1C(=O)Nc1cc2c(=O)n(O)c(=O)[nH]c2cc1Cl |  |  |  |  |  |  |  |  |  |  |  |  |  | 
21 | > 10 µM | > 10 µM | 0.0428 µM | O=C(Nc1ccccc1)Nc1cc2c(=O)n(O)c(=O)[nH]c2cc1Cl |  |  |  |  |  |  |  |  |  |  |  |  |  | 
22 | > 10 µM | > 10 µM | 0.0648 µM | O=C(O)CCC(=O)Nc1ccc2[nH]c(=O)n(O)c(=O)c2c1 |  |  |  |  |  |  |  |  |  |  |  |  |  | 
23 | > 10 µM | > 10 µM | 0.0069 µM | O=C(NCc1ccccc1)Nc1cc2c(=O)n(O)c(=O)[nH]c2cc1Cl |  |  |  |  |  |  |  |  |  |  |  |  |  | 
24 | > 10 µM | > 10 µM | 0.0333 µM | O=c1[nH]c2cc(Cl)c(-n3cnnc3)cc2c(=O)n1O |  |  |  |  |  |  |  |  |  |  |  |  |  | 
25 | > 10 µM | > 10 µM | 0.007 µM | O=C(O)CCC(=O)Nc1cc2c(=O)n(O)c(=O)[nH]c2cc1Cl |  |  |  |  |  |  |  |  |  |  |  |  |  | 
26 | > 10 µM | > 10 µM | 0.301 µM | O=C(Nc1ccccc1)Nc1ccc2[nH]c(=O)n(O)c(=O)c2c1 |  |  |  |  |  |  |  |  |  |  |  |  |  | 
27 | > 10 µM | > 10 µM | 0.0749 µM | O=c1[nH]c2cc(Cl)c(-n3ccnc3)cc2c(=O)n1O |  |  |  |  |  |  |  |  |  |  |  |  |  | 
28 | > 10 µM | > 10 µM | 0.0267 µM | O=C(NCc1ccccc1)Nc1ccc2[nH]c(=O)n(O)c(=O)c2c1 | 50.6% | 40.2% | 57.4% | 85.6% | 56.9% | 59.9% | 51.7% | 32.4% | 33.4% | 46% | 61.3% | 78.2% | Active | Toxic
29 | > 10 µM | > 10 µM | 0.0625 µM | O=C(O)c1ccccc1C(=O)Nc1ccc2[nH]c(=O)n(O)c(=O)c2c1 |  |  |  |  |  |  |  |  |  |  |  |  |  | 
30 | > 10 µM | > 10 µM | 0.0588 µM | O=C(Nc1cc2c(=O)n(O)c(=O)[nH]c2cc1Cl)c1ccccc1 |  |  |  |  |  |  |  |  |  |  |  |  |  | 
